# Screens as filed in PubChem.
# In the library only some 4.3% were active in any assay of this set; here they are far more common.
# Hep lipid drop – inhibitors of hepatocyte lipid droplet formation, primary screen, imaging, high-throughput imaging, BODIPY stain; AID 1656, 2009; AML12 mouse hepatocytes, oleate lipid droplets; inhibition, % at 6.5 µM; 0.4% of 240,000 active;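 active = lipid droplet intensity inhibited by at least 50%, with more than 500 cells counted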
#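 Assay system: AML12 hepatocytes (mouse); Probe or stimulus: oleic acid at 100 µM to induce lipid droplet formation; Dosing: compound at 6.5 µM only; Schedule: compound with oleate, overnight; Detection: fluorescence imaging, 20x objective, two fields per well; Measure: % inhibition of lipid droplet signal.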
# SMARCA2 activ – SMARCA2 (BRM) function activators, primary screen, cell-based, luminescence, high throughput; MG213 cells, MMTV-luciferase reporter, dexamethasone, overnight; activation, % at 9.1 µM; 1% of 370,000 active; AID 652017, 2013; in the data active = activation above about 7.8%;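 note: 0% = vehicle wells and 100% = reference activator wells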
# Yeast superoxide – reduction of superoxide in aged yeast, primary screen, HTS; S. cerevisiae aged cells, superoxide DHE fluorescence; hits give low values; 0.18% of 330,000 active; superoxide response (% of plate mean), % at 10 µM; AID 2690, 2010;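 active = superoxide response under a set limit, about three screen SD below normal, cut at about 65% in these data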;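 note: yeast aged for seven days with compound at 30 °C before DHE staining; 100% = average MFI of all compound-treated wells on the plate with controls excluded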
# SR-BI DiI inh – inhibitors of SR-BI mediated HDL lipid uptake, primary screen, ldlA[mSR-BI] cells, fluorescence, single point; Scavenger receptor class B member 1 (Mus musculus), Q61009; AID 488896, 2010; 0.96% of 320,000 active; inhibition, % at 12.5 µM; ldlA[mSR-BI] CHO cells, DiI-HDL uptake fluorescence, 3 h;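 active = mean replicate inhibition of at least 70% and a set share of replicates each scoring 70 or more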;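 note: 0% = median of neutral control wells and 100% = median of positive control wells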
# Target sequence (Q61009 whole entry, looked up): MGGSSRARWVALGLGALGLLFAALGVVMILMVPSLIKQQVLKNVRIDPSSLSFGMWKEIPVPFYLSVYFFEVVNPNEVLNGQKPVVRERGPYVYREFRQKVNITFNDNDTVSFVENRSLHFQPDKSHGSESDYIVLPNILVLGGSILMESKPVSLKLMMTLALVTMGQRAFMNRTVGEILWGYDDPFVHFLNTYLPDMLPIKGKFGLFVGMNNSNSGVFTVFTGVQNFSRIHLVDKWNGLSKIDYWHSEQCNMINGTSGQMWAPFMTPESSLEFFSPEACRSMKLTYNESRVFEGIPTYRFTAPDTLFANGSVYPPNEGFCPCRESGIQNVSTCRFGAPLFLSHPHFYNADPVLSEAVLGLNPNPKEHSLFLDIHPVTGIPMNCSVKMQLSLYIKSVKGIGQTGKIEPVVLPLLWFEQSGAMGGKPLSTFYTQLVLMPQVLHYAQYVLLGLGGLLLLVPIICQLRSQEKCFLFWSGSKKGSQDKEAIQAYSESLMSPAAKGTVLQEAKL
# AHR activator – AHR activators, primary screen, cell-based, luminescence, luciferase reporter, human; Aryl hydrocarbon receptor (Homo sapiens), P35869; activation, % at 5 µM; AHR-responsive luciferase reporter cells; AID 2796, 2010; 2.5% of 320,000 active; in the data active = activation above about 47%;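 note: 0% = vehicle wells and 100% = reference agonist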
# SR-BI DiI-HDL act – activators of SR-BI mediated DiI-HDL uptake, primary screen, ldlA[mSR-BI] CHO cells, DiI fluorescence | 3 h; 100 = double the neutral-control signal | activation, % at 12.5 µM | 0.096% of 320,000 active;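 active = mean replicate activation of at least 60% and every replicate at or above 60%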;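 note: 0% = median plate neutral-control signal and 100% = twice that signal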
#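 Test system: SR-BI-overexpressing, LDLR-lacking CHO cells. Measured by: DiI fluorescence, bottom read. Medium: Ham's F12 with 0.5% BSA, HEPES 25 mM, pH 7.4. Timing: 3 h uptake period with compound, 37 °C.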
# Lipid drop inh – hepatocyte lipid droplet accumulation inhibitors, confirmation, imaging, AML12 mouse hepatocytes, single concentration, high-content; BODIPY lipid droplet imaging; droplets induced with 100 µM oleic acid; 65% of 870 active; inhibition, % at 5.2 µM; shares compounds with Hep lipid drop;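 active = inhibition of lipid droplet metric at least 50%, with more than 300 cells in each of four replicates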;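 note: plate controls were DMSO with oleic acid for no effect and 5 µM Triacsin-C for full effect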
# AML12 cytotox – AML12 hepatocyte cytotoxicity, counter-screen for hepatic lipid droplet formation project, imaging, DAPI nuclear morphology imaging; shares compounds with Hep lipid drop; AML12 mouse hepatocytes; hits give high values; cells fed 100 µM oleate overnight; z-score at 5 µM; 3% of 870 active; in the data active = z-score above about 6.3;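 note: compound exposure lasted overnight at 37 °C before fixation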
# AML12 tox conf – AML12 hepatocyte cytotoxicity, confirmation, cytotoxicity control for hepatic lipid droplet formation project, cell-based, single concentration | 530 tested, under 10 active | AML12 mouse hepatocyte viability, ATP luminescence; cells loaded with 100 µM oleic acid | shares compounds with Hep lipid drop | AID 463219, 2010 | cytotoxicity, % at 50 µM;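 active = cytotoxicity above 50% in each of four replicates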;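 note: compound exposure lasted overnight at 37 °C before the ATP read; 0% = DMSO-treated cells and 100% = wells with no cells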
# * hit, by the source's call; . = no result shown.
SMILES,Hep lipid drop,SMARCA2 activ,Yeast superoxide,SR-BI DiI inh,AHR activator,SR-BI DiI-HDL act,Lipid drop inh,AML12 cytotox,others
Cn1cccc1-c1nc2ccc(NC(=O)c3ccccc3)cc2[nH]1,12,4,96,19,-8,-19,.,.,
CCOc1ccccc1NC(=O)c1cc2c(C)nn(-c3ccccc3)c2s1,.,-7,.,.,.,.,.,.,
CCCC[C@@H]1C(=O)N2N=C(c3ccccc3)c3ccccc3[C@H]2N2N=C(c3ccccc3)c3ccccc3[C@@H]12,.,-5,.,.,.,.,.,.,
C[C@@H]1OC(C2CCCCC2)N(C)[C@H]2C[C@H]3c4[nH]c5c(-c6ccccc6)cccc5c4CCN3C(=O)[C@@H]12 (some centres not stated),.,-3,.,.,.,.,.,.,
CCOC(=O)c1cc(NC(=O)N(C)C2CCCCC2)c(C)nc1C,54*,-4,75,74*,3,-74,81*,-0.98,AML12 tox conf=10
FC(F)Oc1ccc(-c2csc(NNC3=NCCCCC3)n2)cc1,95*,5,104,62,4,-62,115*,0.88,AML12 tox conf=25
CSc1ccccc1NC(=O)C1=CC(c2cccs2)=NS(=O)(=O)N1C,74*,-1,86,9,23,-9,105*,0.14,AML12 tox conf=14
CC(/C=N/n1c(-c2ccco2)n[nH]c1=S)=C\c1ccco1,8,-2,108,5,2,-5,.,.,
CC(Sc1nc(NCc2ccccc2)nc(N2CCOCC2)n1)C(=O)Nc1ccccc1 (configuration not stated),59*,1,95,9,2,-9,99*,0.81,AML12 tox conf=10
Nc1ccc2nc(Cc3ccccc3)[nH]c2c1,54*,0,100,17,6,-17,-11,0.2,
COc1ccccc1/C=N\Nc1ccccc1[N+](=O)[O-],165*,3,69,40,79*,-40,63*,0.72,
CCN1Cc2nnn(Cc3ccccc3)c2-c2cc(F)ccc2S1(=O)=O,.,-4,.,.,.,.,.,.,
CCCC#C/C(CCC)=C1\c2ccccc2C(=O)N1c1ccccc1,.,0,.,.,.,.,.,.,
Cc1nc(-c2cccnc2)sc1C(=O)Nc1ccc(F)cc1F,.,-1,87,7,8,-7,.,.,
CCOc1ccc(CCNC(=O)/C=C/c2ccco2)cc1OCC,81*,-1,81,8,.,-8,105*,-0.046,AML12 tox conf=-9
CCOc1ccccc1N=Nc1c(C)[nH]n(-c2ccccc2)c1=O,76*,.,99,0,20,0,13,0.31,
O=C(Nc1ccccc1)C1=C[C@@H](C2CCCCC2)C[C@@H](OCc2ccc(CO)cc2)O1,53*,0,.,12,3,-12,65*,-0.34,AML12 tox conf=8
Cc1[nH]c2ccc(C(=O)Nc3ccncc3)cc2c1C,17,-2,83,.,0,.,.,.,
C=CCN1C[C@@H](COCc2ccccc2)Oc2cc(F)ccc2S1(=O)=O,.,-2,.,.,.,.,.,.,
O=C(CC1Nc2ccccc2NC1=O)c1ccccc1 (configuration not stated),.,.,98,.,78*,.,.,.,
